Measurements published in ChEMBL document CHEMBL1221280, “Discovery of achiral inhibitors of the hepatitis C virus NS3 protease based on 2(1H)-pyrazinones” (Bioorg Med Chem, 2010).

Assays:
[1] = Inhibition of HCV NS3 protease by FRET assay; design: species or system Hepacivirus hominis
Summary of the method: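 Full-length HCV NS3 (protease–helicase/NTPase) protein, protease activity read by FRET. Enzyme at 1 nM incubated 10 min at 30 °C in 50 mM HEPES pH 7.5, 10 mM DTT, 40% glycerol before measurement. Inhibitor Ki given with standard deviation. Wild type and the A156T and D168V variants were tested.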

NS3 protease = NS3 protease (Hepatitis C virus subtype 1b, UniProt Q0ZMF1, A156T); experiment: Inhibition of HCV NS3 protease A156T mutant by FRET assay; design: species or system Hepacivirus hominis
Summary of the method: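 Protease activity of full-length HCV NS3 (protease–helicase/NTPase) was measured by FRET. 1 nM enzyme was incubated 10 min at 30 °C in 50 mM HEPES pH 7.5, 10 mM DTT, 40% glycerol before read-out.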

Row | SMILES | Ki [1] [µM] | Ki (NS3 protease) [µM]
1 | C=C[C@@H]1C[C@]1(NC(=O)C(c1ccccc1)n1c(C)c(Cl)nc(NCCN2CCOCC2)c1=O)C(=O)NS(=O)(=O)C1CC1 (some centres undefined) | 11 | –
2 | C=C[C@@H]1C[C@]1(NC(=O)C(c1ccccc1)n1c(C)c(Cl)nc(NCCc2ccccc2)c1=O)C(=O)NS(=O)(=O)C1CC1 (some centres undefined) | 8.3 | –
3 | C=C[C@@H]1C[C@]1(NC(=O)C(c1ccccc1)n1c(C)c(Cl)nc(N)c1=O)C(=O)NS(=O)(=O)C1CC1 (some centres undefined) | 11 | –
4 | O=C(O)CNc1nc(Cl)cn(C(C(=O)Nc2ccccc2C(=O)NS(=O)(=O)c2ccc(C(F)(F)F)cc2)c2ccccc2)c1=O (centres undefined) | 2.3 | 1.8
5 | C=C[C@@H]1C[C@]1(NC(=O)C(c1ccc(OC)cc1)n1c(C)c(Cl)nc(NC(=O)OC(C)(C)C)c1=O)C(=O)NS(=O)(=O)C1CC1 (some centres undefined) | 7.2 | –
6 | C=C[C@@H]1C[C@]1(NC(=O)C(c1ccccc1)n1c(C)c(Cl)nc(NCC(N)=O)c1=O)C(=O)NS(=O)(=O)C1CC1 (some centres undefined) | 12 | –
7 | Cc1c(Cl)nc(NCC(N)=O)c(=O)n1CC(=O)Nc1ccccc1C(=O)NS(=O)(=O)c1ccc(C(F)(F)F)cc1 | 18 | –
8 | C=C[C@@H]1C[C@]1(NC(=O)[C@@H](NC(=O)[C@@H](NC(=O)OC(C)(C)C)C(C)(C)C)c1ccc(OC)cc1)C(=O)NS(=O)(=O)C1CC1 | 5.4 | –
9 | C=C[C@@H]1C[C@]1(NC(=O)C(c1ccccc1)n1c(C)c(Cl)nc(NCC(=O)N(C)C)c1=O)C(=O)NS(=O)(=O)C1CC1 (some centres undefined) | 28 | –
10 | O=C(O)CNc1nc(Cl)c(Cc2ccccc2)n(CC(=O)Nc2ccccc2C(=O)NS(=O)(=O)c2ccc(C(F)(F)F)cc2)c1=O | 1.5 | 2.5
11 | C=C[C@@H]1C[C@]1(NC(=O)C(c1ccccc1)n1c(C)c(Cl)nc(NC(=O)OC(C)(C)C)c1=O)C(=O)NS(=O)(=O)C1CC1 (some centres undefined) | 4.3 | 5.9
12 | C=C[C@@H]1C[C@]1(NC(=O)[C@H](NC(=O)[C@@H](NC(=O)OC(C)(C)C)C(C)(C)C)c1ccc(OC)cc1)C(=O)NS(=O)(=O)C1CC1 | 34 | –
13 | Cc1c(Cl)nc(NC(=O)OC(C)(C)C)c(=O)n1C(C(=O)Nc1ccccc1C(=O)NS(=O)(=O)c1ccc(C(F)(F)F)cc1)c1ccccc1 (centres undefined) | 3.8 | 1.5
14 | C=C[C@@H]1C[C@]1(NC(=O)C(c1ccccc1)n1c(C)c(Cl)nc(NCC(=O)N2CCOCC2)c1=O)C(=O)NS(=O)(=O)C1CC1 (some centres undefined) | 10 | –
15 | C=C[C@@H]1C[C@]1(NC(=O)C(c1ccccc1)n1c(C)c(Cl)nc(NC(=O)OC(C)(C)C)c1=O)C(=O)O (stereo in doubt; 29b) | 13 | –
16 | C=C[C@@H]1C[C@]1(NC(=O)C(c1ccccc1)n1c(C)c(Cl)nc(NCCC(C)(C)C)c1=O)C(=O)NS(=O)(=O)C1CC1 (some centres undefined) | 6.8 | –
17 | Cc1c(Cl)nc(NC(=O)OC(C)(C)C)c(=O)n1C(C(=O)N[C@@H](CC1CC1)C(=O)NS(=O)(=O)C1CC1)c1ccccc1 (some centres undefined) | 9.6 | –
18 | O=C(O)CNc1nc(Cl)c(-c2ccccc2)n(CC(=O)Nc2ccccc2C(=O)NS(=O)(=O)c2ccc(C(F)(F)F)cc2)c1=O | 3 | 5.6
19 | C=C[C@@H]1C[C@]1(NC(=O)C(c1ccccc1)n1c(C)c(Cl)nc(NC(=O)OC(C)(C)C)c1=O)C(=O)O (stereo in doubt; 29a) | 11 | –
